Data reported in ChEMBL document CHEMBL1146929, “Biological evaluation of a multi-targeted small molecule inhibitor of tumor-induced angiogenesis” (Bioorg Med Chem Lett, 2006).

How the values were obtained:
[1] = biological target: Platelet-derived growth factor receptor (Homo sapiens, UniProt P09619+P16234); assay: Inhibitory activity against recombinant human PDGFR; format: protein-complex assay
[2] = Cmax in Wistar rat at 200 mg/kg, po; format: ADME, organism-based; parameters: dose 200 mg/kg, route oral; details: in vivo
Outline: (§1)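 Single doses given iv and orally. Mice (athymic nude) received 10 mg/kg iv, with bleeds at 1, 5, 15, 30 min and 1-24 h, and 50 or 200 mg/kg po, with bleeds at 5 min-24 h. Wistar rats received 5 mg/kg iv through a femoral arterial catheter, with jugular bleeds to 24 h, and 50 or 200 mg/kg po, with bleeds to 48 h. The iv vehicle was 2% DMA/10% PEG400/88% of 40% HPBCD and the oral vehicle 2% Klucel LF/0.1% Tween 80. EDTA plasma was assayed by LC-MS/MS against a calibration of 1-2000 ng/mL.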

[3] = AUC in nude mice at 10 mg/kg, iv; format: ADME, organism-based; parameters: dose 10 mg/kg, route intravenous; details: mouse, plasma; outline: as §1
[4] = AUC in Wistar rat at 200 mg/kg, po; format: ADME, organism-based; parameters: dose 200 mg/kg, route oral; details: plasma; outline: as §1
HUVEC [5] = assay: Inhibitory activity against VEGF-induced proliferation of HUVEC cells; format: functional, cell-based; details: Homo sapiens
Outline: (§2)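 HUVECs were grown to subconfluence, serum-starved for 24 h, then given compound for 2 h before stimulation with 20 ng/mL VEGF or 5 ng/mL bFGF. BrdU label was added after 20 h with compound. Incorporation was read 4 h later with a peroxidase anti-BrdU antibody and colorimetric detection. IC50 came from a single experiment in duplicate.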

Mus musculus [6] = assay: Inhibition of tumor growth in nude mice implanted with H460a cells at 200 mg/kg, po after 28 days; format: functional; details: 672 h
[7] = Cmax in nude mice at 200 mg/kg, po; format: ADME, organism-based; parameters: dose 200 mg/kg, route oral; details: mouse, in vivo; outline: as §1
[8] = biological target: Cyclin-dependent kinase 1/cyclin B (Homo sapiens, UniProt P06493); assay: Inhibition of CDK1/cyclinB; format: protein-complex assay
Outline: (§3)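 IMAP fluorescence-polarization kinase assay: phosphorylated fluorescent peptide substrate binds immobilized metal beads, giving a measure of kinase activity. Reactions were run with ATP at three times the Km of each kinase.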

[9] = Half life in Wistar rat at 50 mg/kg, po; format: ADME, organism-based; parameters: dose 50 mg/kg, route oral; details: in vivo; outline: as §1
Mus musculus [10] = assay: Inhibition of tumor growth in nude mice implanted with H460a cells at 50 mg/kg, po after 28 days; format: functional; details: 672 h
[11] = AUC in nude mice at 200 mg/kg, po; format: ADME, organism-based; parameters: dose 200 mg/kg, route oral; details: mouse, plasma; outline: as §1
[12] = Half life in Wistar rat at 200 mg/kg, po; format: ADME, organism-based; parameters: dose 200 mg/kg, route oral; details: in vivo; outline: as §1
[13] = AUC in Wistar rat at 50 mg/kg, po; format: ADME, organism-based; parameters: dose 50 mg/kg, route oral; details: plasma; outline: as §1
Mus musculus [14] = assay: Inhibition of tumor growth in nude mice implanted with H460a cells at 100 mg/kg, po after 28 days; format: functional; details: 672 h
[15] = biological target: RAC-alpha serine/threonine-protein kinase (Homo sapiens, UniProt P31749); assay: Inhibitory activity against AKT; outline: as §3
RAC-alpha serine/threonine-protein kinase, sequence (P31749 whole entry): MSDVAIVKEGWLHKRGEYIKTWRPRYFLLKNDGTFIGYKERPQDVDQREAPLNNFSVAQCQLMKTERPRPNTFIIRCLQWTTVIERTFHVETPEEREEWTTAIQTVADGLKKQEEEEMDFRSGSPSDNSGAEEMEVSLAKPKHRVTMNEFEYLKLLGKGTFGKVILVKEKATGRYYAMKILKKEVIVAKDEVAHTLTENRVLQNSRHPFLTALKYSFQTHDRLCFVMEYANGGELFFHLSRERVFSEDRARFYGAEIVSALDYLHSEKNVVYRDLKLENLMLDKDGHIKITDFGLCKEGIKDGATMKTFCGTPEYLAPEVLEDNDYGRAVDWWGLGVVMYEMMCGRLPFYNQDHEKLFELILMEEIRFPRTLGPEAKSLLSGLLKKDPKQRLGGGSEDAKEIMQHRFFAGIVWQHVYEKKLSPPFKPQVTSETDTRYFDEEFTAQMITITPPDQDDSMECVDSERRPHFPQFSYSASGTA

[16] = Half life in nude mice at 50 mg/kg, po; format: ADME, organism-based; parameters: dose 50 mg/kg, route oral; details: mouse, in vivo; outline: as §1
[17] = AUC in Wistar rat at 5 mg/kg, iv; format: ADME, organism-based; parameters: dose 5 mg/kg, route intravenous; details: plasma; outline: as §1
[18] = Half life in Wistar rat at 5 mg/kg, iv; format: ADME, organism-based; parameters: dose 5 mg/kg, route intravenous; details: in vivo; outline: as §1
[19] = biological target: T1, Serine/threonine-protein kinase Sgk1 (Homo sapiens, UniProt O00141); assay: Inhibitory activity against SGK; outline: as §3
T1 sequence (O00141 whole entry): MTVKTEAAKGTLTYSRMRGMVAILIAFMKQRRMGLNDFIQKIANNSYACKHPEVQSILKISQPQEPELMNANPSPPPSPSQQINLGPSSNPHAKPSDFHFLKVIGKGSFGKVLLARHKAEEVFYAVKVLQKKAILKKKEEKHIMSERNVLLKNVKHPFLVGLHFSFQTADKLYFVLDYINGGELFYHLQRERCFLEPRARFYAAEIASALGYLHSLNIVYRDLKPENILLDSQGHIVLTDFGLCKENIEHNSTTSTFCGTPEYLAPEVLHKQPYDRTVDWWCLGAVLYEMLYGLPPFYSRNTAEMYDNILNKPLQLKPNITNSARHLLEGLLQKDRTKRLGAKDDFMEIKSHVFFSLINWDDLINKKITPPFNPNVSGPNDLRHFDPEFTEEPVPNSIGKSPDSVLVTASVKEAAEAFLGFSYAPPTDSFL

[20] = Volume of distribution in nude mice at 10 mg/kg, iv; format: ADME, organism-based; parameters: dose 10 mg/kg, route intravenous; details: mouse, in vivo, read-out: Vdss; outline: as §1
Mus musculus [21] = assay: Inhibition of VEGF-induced corneal angiogenesis in C57/BL6 mice at 50 mg/kg, po after 7 days; format: functional; details: C57/BL6, Cornea, 168 h
Outline: (§4)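 VEGF-containing pellets were implanted in the cornea of C57/BL6 mice. Cohorts were dosed orally bid at 12.5, 50 or 200 mg/kg for 7 days, after which the area of corneal angiogenesis (mm2) was quantified against vehicle. Body weight was monitored throughout.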

[22] = Half life in nude mice at 10 mg/kg, iv; format: ADME, organism-based; parameters: dose 10 mg/kg, route intravenous; details: mouse, in vivo; outline: as §1
[23] = Clearance in nude mice at 10 mg/kg, iv; format: ADME, organism-based; parameters: dose 10 mg/kg, route intravenous; details: mouse, in vivo; outline: as §1
[24] = biological target: Protein kinase C alpha type (Homo sapiens, UniProt P17252); assay: Inhibitory activity against PKC alpha
Outline: (§5)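 IMAP homogeneous fluorescence-polarisation kinase assay: phosphorylated fluorescent peptide substrate binds immobilised metal beads, read as kinase activity. Reactions run at ATP three times the Km for each enzyme.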

NCI-H460 = assay: Antiproliferative activity against H460a by MTT assay; format: functional, cell-based; details: Homo sapiens
Outline: (§6)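 Exponentially growing HCT116 or H460a tumor cells were plated and held overnight at 37 C before compound was added. Proliferation was read as MTT formazan formation during a 2.5 h incubation 6 days after plating. IC50 came from a single experiment run in duplicate.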

[25] = biological target: Vascular endothelial growth factor receptor 2 (Homo sapiens, UniProt P35968); assay: Inhibitory activity against recombinant human KDR
Vascular endothelial growth factor receptor 2, sequence (P35968 whole entry): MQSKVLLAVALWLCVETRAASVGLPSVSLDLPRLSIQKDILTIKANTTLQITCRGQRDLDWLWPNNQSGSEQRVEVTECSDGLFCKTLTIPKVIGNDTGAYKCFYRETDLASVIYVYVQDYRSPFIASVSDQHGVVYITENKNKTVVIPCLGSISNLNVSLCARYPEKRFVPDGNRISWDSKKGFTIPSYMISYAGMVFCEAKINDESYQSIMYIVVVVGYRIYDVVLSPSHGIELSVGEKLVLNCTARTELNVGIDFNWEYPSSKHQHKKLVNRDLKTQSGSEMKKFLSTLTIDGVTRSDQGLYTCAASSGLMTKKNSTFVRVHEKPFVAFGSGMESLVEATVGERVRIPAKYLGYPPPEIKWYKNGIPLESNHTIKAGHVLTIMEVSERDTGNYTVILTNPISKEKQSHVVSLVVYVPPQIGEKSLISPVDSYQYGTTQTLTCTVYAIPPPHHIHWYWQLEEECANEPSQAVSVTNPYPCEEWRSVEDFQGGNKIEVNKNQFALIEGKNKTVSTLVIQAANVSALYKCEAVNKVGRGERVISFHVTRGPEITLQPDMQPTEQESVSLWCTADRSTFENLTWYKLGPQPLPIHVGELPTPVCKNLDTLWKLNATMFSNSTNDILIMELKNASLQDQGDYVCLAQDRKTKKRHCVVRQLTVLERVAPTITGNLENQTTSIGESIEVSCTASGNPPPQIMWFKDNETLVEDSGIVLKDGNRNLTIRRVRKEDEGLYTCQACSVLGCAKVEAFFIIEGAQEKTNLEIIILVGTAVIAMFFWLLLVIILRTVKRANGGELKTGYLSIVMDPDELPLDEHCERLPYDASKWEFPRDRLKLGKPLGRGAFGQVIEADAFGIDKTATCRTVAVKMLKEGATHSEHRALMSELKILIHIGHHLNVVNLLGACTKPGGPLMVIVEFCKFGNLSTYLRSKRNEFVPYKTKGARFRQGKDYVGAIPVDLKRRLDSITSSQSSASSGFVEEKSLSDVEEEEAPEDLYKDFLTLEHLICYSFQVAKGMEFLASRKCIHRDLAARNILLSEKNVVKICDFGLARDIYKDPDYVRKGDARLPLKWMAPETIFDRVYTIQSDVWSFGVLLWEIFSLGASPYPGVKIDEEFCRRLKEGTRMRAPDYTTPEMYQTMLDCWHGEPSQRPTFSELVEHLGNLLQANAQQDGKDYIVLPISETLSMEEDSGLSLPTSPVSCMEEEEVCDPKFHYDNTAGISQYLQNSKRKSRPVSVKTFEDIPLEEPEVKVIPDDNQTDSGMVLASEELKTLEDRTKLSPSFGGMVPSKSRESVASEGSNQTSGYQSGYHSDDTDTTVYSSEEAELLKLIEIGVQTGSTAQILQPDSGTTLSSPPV

[26] = biological target: Mitogen-activated protein kinase 1 (Homo sapiens, UniProt P28482); assay: Inhibitory activity against Erk2; outline: as §5
Mitogen-activated protein kinase 1, sequence (P28482 whole entry): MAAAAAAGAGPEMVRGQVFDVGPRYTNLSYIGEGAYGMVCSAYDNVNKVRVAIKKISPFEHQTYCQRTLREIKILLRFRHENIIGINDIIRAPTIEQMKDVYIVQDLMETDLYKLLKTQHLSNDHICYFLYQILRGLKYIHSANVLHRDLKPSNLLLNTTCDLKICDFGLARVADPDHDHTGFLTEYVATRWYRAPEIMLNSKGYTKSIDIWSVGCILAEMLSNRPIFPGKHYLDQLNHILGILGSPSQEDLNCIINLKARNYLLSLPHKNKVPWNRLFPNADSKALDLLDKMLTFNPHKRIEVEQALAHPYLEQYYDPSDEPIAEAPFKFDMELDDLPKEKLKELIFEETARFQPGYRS

[27] = biological target: Protein kinase C delta type (Homo sapiens, UniProt Q05655); assay: Inhibitory activity against PKC delta; outline: as §3
Protein kinase C delta type, sequence (Q05655 whole entry): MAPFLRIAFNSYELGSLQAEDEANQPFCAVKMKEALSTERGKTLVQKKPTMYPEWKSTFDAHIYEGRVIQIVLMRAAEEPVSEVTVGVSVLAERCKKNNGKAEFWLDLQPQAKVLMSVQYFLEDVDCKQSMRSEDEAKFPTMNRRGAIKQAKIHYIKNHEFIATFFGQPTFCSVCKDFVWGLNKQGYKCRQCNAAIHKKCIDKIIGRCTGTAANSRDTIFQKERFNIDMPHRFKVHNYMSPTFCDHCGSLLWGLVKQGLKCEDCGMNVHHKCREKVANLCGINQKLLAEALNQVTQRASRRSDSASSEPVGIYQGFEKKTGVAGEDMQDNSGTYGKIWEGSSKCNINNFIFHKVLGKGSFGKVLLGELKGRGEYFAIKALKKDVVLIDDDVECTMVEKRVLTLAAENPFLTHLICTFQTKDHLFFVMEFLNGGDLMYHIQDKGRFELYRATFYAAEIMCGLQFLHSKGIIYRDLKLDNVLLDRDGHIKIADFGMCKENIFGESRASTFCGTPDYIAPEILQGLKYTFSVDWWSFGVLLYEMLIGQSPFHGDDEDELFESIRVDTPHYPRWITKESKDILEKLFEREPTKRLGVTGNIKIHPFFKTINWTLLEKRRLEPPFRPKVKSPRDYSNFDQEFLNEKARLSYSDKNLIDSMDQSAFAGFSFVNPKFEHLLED

[28] = Clearance in Wistar rat at 5 mg/kg, iv; format: ADME, organism-based; parameters: dose 5 mg/kg, route intravenous; details: in vivo; outline: as §1
HUVEC [29] = assay: Inhibitory activity against bFGF-induced proliferation of HUVEC cells; format: functional, cell-based; details: Homo sapiens; outline: as §2
Ephrin type-B receptor 3 = biological target: T2, Ephrin type-B receptor 3 (Homo sapiens, UniProt P54753); assay: Inhibitory activity against EphB3; outline: as §3
T2 sequence (P54753 whole entry): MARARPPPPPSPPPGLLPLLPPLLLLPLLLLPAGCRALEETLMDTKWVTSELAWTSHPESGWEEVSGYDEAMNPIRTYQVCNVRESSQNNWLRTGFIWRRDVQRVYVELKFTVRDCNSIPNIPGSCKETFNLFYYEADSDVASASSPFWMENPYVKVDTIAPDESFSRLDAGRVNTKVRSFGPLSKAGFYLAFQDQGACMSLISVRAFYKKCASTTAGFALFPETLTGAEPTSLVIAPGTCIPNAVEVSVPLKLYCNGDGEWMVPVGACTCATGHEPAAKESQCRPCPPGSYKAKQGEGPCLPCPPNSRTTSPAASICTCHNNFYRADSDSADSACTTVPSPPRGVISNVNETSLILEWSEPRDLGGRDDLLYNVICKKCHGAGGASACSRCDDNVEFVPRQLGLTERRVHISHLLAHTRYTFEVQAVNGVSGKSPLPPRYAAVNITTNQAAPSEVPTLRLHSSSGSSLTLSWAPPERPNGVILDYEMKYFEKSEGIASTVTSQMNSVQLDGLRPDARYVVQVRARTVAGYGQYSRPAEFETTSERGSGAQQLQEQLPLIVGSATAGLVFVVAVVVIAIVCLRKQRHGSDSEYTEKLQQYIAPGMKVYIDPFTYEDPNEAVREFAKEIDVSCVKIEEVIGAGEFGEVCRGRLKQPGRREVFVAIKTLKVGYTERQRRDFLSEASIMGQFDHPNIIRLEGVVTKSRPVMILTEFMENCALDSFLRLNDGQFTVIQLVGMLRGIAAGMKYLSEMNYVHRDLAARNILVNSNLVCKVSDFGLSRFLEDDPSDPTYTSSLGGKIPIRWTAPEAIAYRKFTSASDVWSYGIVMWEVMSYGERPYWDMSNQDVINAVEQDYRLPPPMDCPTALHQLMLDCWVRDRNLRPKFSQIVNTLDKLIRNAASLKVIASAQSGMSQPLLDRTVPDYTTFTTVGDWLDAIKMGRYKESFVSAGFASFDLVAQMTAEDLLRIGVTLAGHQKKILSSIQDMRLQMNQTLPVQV

[30] = Cmax in nude mice at 50 mg/kg, po; format: ADME, organism-based; parameters: dose 50 mg/kg, route oral; details: mouse, in vivo; outline: as §1
[31] = Volume of distribution in Wistar rat at 5 mg/kg, iv; format: ADME, organism-based; parameters: dose 5 mg/kg, route intravenous; details: in vivo, read-out: Vdss; outline: as §1
[32] = Half life in nude mice at 200 mg/kg, po; format: ADME, organism-based; parameters: dose 200 mg/kg, route oral; details: mouse, in vivo; outline: as §1
[33] = Cmax in Wistar rat at 50 mg/kg, po; format: ADME, organism-based; parameters: dose 50 mg/kg, route oral; details: in vivo; outline: as §1
[34] = biological target: cAMP-dependent protein kinase (PKA) (Homo sapiens, UniProt P22694+P17612+P22612); assay: Inhibitory activity against PKA; format: protein assay; outline: as §3
[35] = AUC in nude mice at 50 mg/kg, po; format: ADME, organism-based; parameters: dose 50 mg/kg, route oral; details: mouse, plasma; outline: as §1
Mus musculus [36] = assay: Inhibition of VEGF-induced corneal angiogenesis in C57/BL6 mice at 200 mg/kg, po after 7 days; format: functional; details: C57/BL6, Cornea, 168 h; outline: as §4
HCT-116 = assay: Antiproliferative activity against HCT116 by MTT assay; format: functional, cell-based; details: Homo sapiens; outline: as §6

COc1ccc(N2Cc3cnc(Nc4ccc(F)cc4)nc3N(C3CC[C@@H](O)C3)C2=O)cc1 (single isomer, unassigned)
IC50 [1]: 0.083 µM
Cmax [2]: 10.3 µg/mL
AUC [3]: 12.1 µg·h/mL
AUC [4]: 285 µg·h/mL
IC50 (HUVEC [5]): 0.035 µM
inhibition in vivo at 200 mg/kg (Mus musculus [6]): 95%
Cmax [7]: 82.6 µg/mL
IC50 [8]: > 125 µM
half-life [9]: 5 h
inhibition in vivo at 50 mg/kg (Mus musculus [10]): 78%
AUC [11]: 260 µg·h/mL
half-life [12]: 7.8 h
AUC [13]: 40.9 µg·h/mL
inhibition in vivo at 100 mg/kg (Mus musculus [14]): 87%
IC50 [15]: > 125 µM
half-life [16]: 1.9 h
AUC [17]: 2.77 µg·h/mL
half-life [18]: 4.3 h
IC50 [19]: > 125 µM
Vd [20]: 1.9 L/kg
inhibition in vivo at 50 mg/kg (Mus musculus [21]): 67%
half-life [22]: 2 h
clearance [23]: 0.828 L/h/kg
IC50 [24]: > 125 µM
IC50 (NCI-H460): 2.5 µM
IC50 [25]: 0.05 µM
IC50 [26]: 12.6 µM
IC50 [27]: > 125 µM
clearance [28]: 1.95 L/h/kg
IC50 (HUVEC [29]): 0.149 µM
IC50 (Ephrin type-B receptor 3): 1.25 µM
Cmax [30]: 29.1 µg/mL
Vd [31]: 3.7 L/kg
half-life [32]: 1.7 h
Cmax [33]: 3.16 µg/mL
IC50 [34]: 9.01 µM
AUC [35]: 96.5 µg·h/mL
inhibition in vivo at 200 mg/kg (Mus musculus [36]): 91%
IC50 (HCT-116): 3 µM
